# Source: PubChem BioAssay (The Scripps Research Institute Molecular Screening Center)
# Only some compounds are listed: those with a hit (about 0.55% of all), similar ones and a draw of the others.
# OXTR agonist: agonists of human oxytocin receptor; P30559; CHO-OTR cells, Fluo-8 calcium fluorescence; normalized: DMSO 0%, oxytocin 100%; activation, % at 3 µM; actives 0.32% (n = 320,000);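 active means activation above the mean of all tested compounds plus 3 SD, cutoff set per screening run, cut at about 20% in these data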;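 further: peak over basal fluorescence ratio from a 100 s FLIPR kinetic read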
# OXTR potentiate: human OXTR potentiation; P30559; CHO-OTR cells, Fluo-8 calcium fluorescence, potentiator mode; 0% = oxytocin EC15, 100% = EC100; activation, % at 3 µM; actives 0.061% (n = 320,000); AID 2445;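 active means activation above that plate's cutoff, the mean activation of tested compounds plus 3 SD, cut at about 6.6% in these data, passing the limit was not always enough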;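 further: 100% uses oxytocin at 75 nM as the full agonist control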
#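 assay system = CHO-OTR cells, human receptor | schedule = compound 6 min at room temperature before oxytocin, 100 s read | detection = Fluo-8 intracellular calcium fluorescence, ex 470-495, em 515-575 nm | evaluation = normalized max/min fluorescence ratio, % activation | control set = EC15 oxytocin alone as 0%, 75 nM oxytocin (EC100) as 100%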
# TRPML3 ag: activates the human TRPML3 channel. HEK293 TRPML3-YFP, Fluo-8 calcium fluorescence; 100% = the carbachol control signal. Q8TDD5. activation, % at 3 µM. actives 0.29% (n = 220,000);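 active means activation above its plate's cutoff, the mean activation of the plate's test wells plus 3 SD, cut at about 12% in these data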;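 further: 0% = DMSO only wells and 100% = carbachol wells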
#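 Test system – HEK293 line with stable expression of human TRPML3-YFP channel · Control set – carbachol 87 µM final as high control (100%), DMSO as low control (0%) · Signal – Fluo-8 calcium dye fluorescence, ex 470-495, em 515-575 nm · Incubation – 1-h 37 °C dye load, 5-s basal, 120-s post-compound reads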
# V1R ag counter: V1a receptor agonism, counter-screen for OXTR agonists; P37288; CHO-V1R cells, Fluo-8 calcium fluorescence, agonist mode; 0% DMSO, 100% 3 nM vasopressin; activation, % at 3 µM; actives 0.25% (n = 320,000);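 active means activation above the mean activation of all tested compounds plus 3 SD, per screening run, cut at about 20% in these data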;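 further: signal is peak over basal fluorescence ratio across a 100 second FLIPR read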
# zfTRPN1 agonist: agonists of zebrafish TRPN1 channel | actives 0.18% (n = 220,000) | HEK293 zebrafish TRPN1-YFP, Fluo-8 calcium fluorescence; 100% = response to 87 µM carbachol | activation, % at 3 µM;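 active means activation above its plate's cutoff, the mean activation of test wells on that plate plus 3 SD, cut at about 19% in these data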;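 further: 0% = DMSO alone and 100% = 87 µM carbachol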
#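 Material: zebrafish TRPN1-YFP in HEK293 cells; Doses: single test compound dose, 3 µM nominal, 0.3% DMSO; Timing: dye loading 1 h at 37 °C, then 30 min room temperature; Technique: intracellular calcium fluorescence with Fluo-8; Benchmarks: high carbachol 87 µM, low DMSO alone.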
# V1aR agonist cf: human V1a receptor agonism, confirmation. AID 434964. activation, % at 3 µM. CHO-V1R cells, Fluo-8 calcium fluorescence, agonist. shares compounds with V1R ag counter. actives 20% (n = 180);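 active means average activation exceeds primary screen hit cutoff, cut at about 21% in these data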;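 further: peak over basal fluorescence ratio during a 100 s FLIPR read; 0% = DMSO only wells and 100% = 3 nM vasopressin wells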
# OXTR counter: activates oxytocin receptor in V1a agonist counter-screen; shares compounds with V1R ag counter; CHO-OTR cells, Fluo-8 calcium fluorescence; activation, % at 3 µM; actives 10% (n = 180);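 active means mean activation over three repeats above the cutoff from the earlier oxytocin receptor agonist screen, cut at about 20% in these data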;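 further: peak over minimum fluorescence ratio within a 100 second FLIPR read; 0% = DMSO only wells and 100% = oxytocin high control wells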
# * marks the source's active call; other numbers are inactive results; · = no result given.
SMILES,OXTR agonist,OXTR potentiate,TRPML3 ag,V1R ag counter,zfTRPN1 agonist,V1aR agonist cf,OXTR counter
O=C(c1ccccc1NS(=O)(=O)c1ccc(Cl)cc1)N1CCc2ccccc21,-1.4,1.2,-0.4,21.4*,-0.5,0.9,-0.1
C=CCn1cc(CN2CCC(C(=O)Nc3cccc(-c4cccc(Cl)c4)c3)CC2)c(C)n1,5.1,-8.4,·,22.5*,·,-0.3,-0.2
Cc1cccc(N/C(N)=N/c2nc(C)cc(C)n2)c1,10.6,-21.0,6.0,21.5*,6.4,6.2,-0.3
CC1=CC2=NC(=O)/C(=C\c3cc(C)n(-c4cccc(Cl)c4)c3C)C(=N)N2O1,-1.2,-4.2,0.8,0.5,0.1,·,·
Cc1ccc(OCc2cc(C(=O)NCc3ccc(OC(F)(F)F)cc3)no2)cn1,19.4,-7.7,·,28.0*,·,13.9,21.4*
C/C(=N/NC(=O)c1ccncc1)c1cc2ccc(O)cc2oc1=O,17.9,-10.8,3.1,30.3*,0.8,584.1*,700.2*
CCC1(CC)NC(=O)N(CC(=O)NC(=O)NCc2ccccc2)C1=O,1.5,-9.1,·,1.7,·,·,·
COc1ccc(CCNCC(O)COc2ccc(OC)cc2C(C)(C)C)cc1 (configuration not stated),18.3,-12.2,·,23.6*,·,1.2,3.1
